ChEMBL document CHEMBL4257556, “Novel 1,3,4-thiadiazole-chalcone hybrids containing catechol moiety: synthesis, antioxidant activity, cytotoxicity and DNA interaction studies” (Medchemcomm, 2018)
Active and inactive are the calls of the source. The rule behind the calls is not given here.

What was measured:
[1] = tested on: Calf thymus DNA; test: Displacement of Hoechst 33258 from calf thymus DNA assessed as quenching constant by fluorescence spectrophotometric analysis; format: nucleic-acid assay; settings: Bos taurus
Method in brief: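 CT-DNA 100 μM (per phosphate) in 40 mM bicarbonate pH 8.4 pretreated 20 min with Hoechst 33258 (28 μM final), then compound added stepwise. Excitation 350 nm, emission 390–550 nm, read at 444 nm, 10 nm slits; H–DNA as control. Quenching constant K by Stern–Volmer, I0/I versus r = [compound]/[DNA]; triplicate.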

[2] = tested on: HeLa; test: Cell cycle arrest in human HeLa cells assessed as accumulation at G2/M phase at IC50 after 24 hrs by propidium iodide staining-based flow cytometric method; format: functional
Method in brief: (§1)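 HeLa cells treated 24 h at IC50 or 2×IC50 (from 72 h assay), fixed in 70% ethanol, stored at –20 °C ≥1 week, RNase A 30 min 37 °C, propidium iodide stained; flow cytometry, 10 000 gated events. Mean ± SD of three independent experiments; one-way ANOVA with Dunnett's post-test, p < 0.05.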

[3] = tested on: Calf thymus DNA; test: Binding affinity to calf thymus DNA assessed as hyperchromism at 10 uM after 90 mins by UV/visible spectrophotometric analysis; format: nucleic-acid assay; settings: Bos taurus
Method in brief: (§2)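 CT-DNA stock in 10 mM Tris-HCl pH 7.9 (A260/A280 1.89–2.01; concentration from ε260 6600 M–1 cm–1). Compound (10, 20 or 40 μM) plus CT-DNA (95 μM) in 40 mM bicarbonate pH 8.4, 37 °C 90 min; spectra 200–800 nm. Hyper/hypochromism at 259 nm from bound versus summed free compound and DNA extinction; triplicate.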

[4] = tested on: DNA; test: Induction of Escherichia coli pUC19 DNA cleavage after 90 mins by agarose gel electrophoresis method; format: nucleic-acid assay
Method in brief: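 Plasmid pUC19 (from E. coli XL1 blue; 460 ng, 12 nM) incubated with compound (0.05–0.4 mM; from 2 mM DMSO stock) in 20 μL 40 mM bicarbonate pH 8.4 at 37 °C for 90 min; 1% agarose gel in TAE at 80 V, ethidium bromide staining, UV at 312 nm; supercoiled/nicked/linear forms scored.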

[5] = tested on: HeLa; test: Antioxidant activity in human HeLa cells assessed as decrease in reactive oxygen species at 10 uM after 24 hrs by dichlorofluorescein dye-based flow cytometric method; format: functional, cell-based
Method in brief: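 HeLa cells pretreated 24 h with 10 μM compound, washed, loaded with 30 μM DCFH-DA in PBS 45 min at 37 °C. One portion read directly (endogenous ROS); other portion exposed to 10 mM H2O2 30 min at 37 °C. DCF green fluorescence by flow cytometry, 20 000 events per sample; mean ± SD of two independent experiments.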

[6] = tested on: Calf thymus DNA; test: Binding affinity to calf thymus DNA assessed as hyperchromism at 40 uM after 90 mins by UV/visible spectrophotometric analysis; format: nucleic-acid assay; settings: Bos taurus; method in brief: as §2
[7] = tested on: MRC5; test: Induction of DNA damage in human MRC5 cells assessed as formation of DNA breaks at 25 uM after 24 hrs by comet assay relative to control; format: functional
Method in brief: (§3)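 MRC-5 cells exposed 24 h to 3.125–25 μM compound; DNA damage scored as % tail DNA (tail intensity) by comet assay. PBS negative control; H2O2 50 μM 5 min in-gel positive control. Triplicate, repeated twice; mean ± SD.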

[8] = tested on: HeLa; test: Cell cycle arrest in human HeLa cells assessed as accumulation at sub-G1 phase at IC50 and 2 times IC50 after 24 hrs by propidium iodide staining-based flow cytometric method; format: functional; method in brief: as §1
[9] = tested on: HeLa; test: Cell cycle arrest in human HeLa cells assessed as accumulation at sub-G1 phase at 2 times IC50 after 24 hrs in presence of caspase-9 inhibitor Z-LEHD-FMK by propidium iodide-staining based flow cytometric method; format: functional
Method in brief: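 HeLa cells pretreated 2 h with 40 μM peptide caspase inhibitor (Z-DEVD-FMK caspase-3, Z-IETD-FMK caspase-8 or Z-LEHD-FMK caspase-9), then exposed to 2×IC50 compound; subG1 fraction by propidium iodide flow cytometry, compared with samples lacking inhibitor.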

[10] = tested on: DNA; test: Reversal of Fe2+-induced Escherichia coli pUC19 DNA cleavage at 1:2 compound to Fe2+ mole ratio after 90 mins by agarose gel electrophoresis method; format: functional
Method in brief: (§4)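 Compound (4 μL of 2 mM) preincubated with FeSO4 (1 or 2 μL of 8 mM; compound:Fe 1:1 or 1:2) in bicarbonate buffer 60 min at 37 °C, then pUC19 added for another 90 min; products resolved on 1% agarose gel, ethidium bromide stained.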

[11] = tested on: A549; test: Cytotoxicity against human A549 cells assessed as decrease in cell survival after 72 hrs by MTT assay; format: functional, cell-based; settings: A549, 72 h
Method in brief: (§5)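 HeLa (2000/well), A549 and MRC-5 (5000/well) seeded 20 h before treatment; HL-60 (7000/well) 2 h before. Five concentrations (6.25–100 μM or 3.125–50 μM) from 5 mM DMSO stocks, final DMSO ≤1%, 72 h; survival by MTT. Cisplatin positive control; three independent experiments in triplicate.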

[12] = tested on: Calf thymus DNA; test: Binding affinity to calf thymus DNA at 10 to 40 uM after 90 mins by UV/visible spectrophotometric analysis; format: nucleic-acid assay; settings: Bos taurus; method in brief: as §2
[13] = tested on: HeLa; test: Cell cycle arrest in human HeLa cells assessed as decrease in cell levels at G1 phase at 2 times IC50 after 24 hrs by propidium iodide staining-based flow cytometric method; format: functional; method in brief: as §1
[14] = tested on: MRC5; test: Induction of DNA damage in human MRC5 cells assessed as formation of DNA breaks after 24 hrs by comet assay; format: functional, cell-based; method in brief: as §3
[15] = tested on: HeLa; test: Downregulation of miR-133b expression in human HeLa cells at 10 uM after 24 hrs by RT-qPCR method; format: functional, cell-based
[16] = tested on: DNA; test: Reversal of Fe2+-induced Escherichia coli pUC19 DNA cleavage at 1:1 compound to Fe2+ mole ratio after 90 mins by agarose gel electrophoresis method; format: functional; method in brief: as §4
[17] = tested on: HeLa; test: Cytotoxicity against human HeLa cells assessed as decrease in cell survival after 72 hrs by MTT assay; format: functional, cell-based; method in brief: as §5
[18] = tested on: Calf thymus DNA; test: Binding affinity to calf thymus DNA after 90 mins by spectroscopic titration method; format: nucleic-acid assay; settings: Bos taurus
Method in brief: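 Compound fixed at 40 μM titrated with CT-DNA (2.2–13 × 10–5 M) in 40 mM bicarbonate pH 8.4 after 90 min at 37 °C; absorbance at 259 nm per DNA level. Kb from slope/intercept ratio of [DNA]/(εa–εf) versus [DNA] plot; triplicate assays.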

[19] = tested on: HL-60; test: Cytotoxicity against human HL60 cells assessed as decrease in cell survival after 72 hrs by MTT assay; format: functional, cell-based; settings: HL-60, 72 h; method in brief: as §5
[20] = tested on: HeLa; test: Cell cycle arrest in human HeLa cells assessed as decrease in cell levels at G1 phase at IC50 after 24 hrs by propidium iodide staining-based flow cytometric method; format: functional; method in brief: as §1
[21] = tested on: HeLa; test: Upregulation of MMP9 gene expression in human HeLa cells at 10 uM after 24 hrs by RT-qPCR method; format: functional, cell-based
[22] = tested on: Calf thymus DNA; test: Binding affinity to calf thymus DNA assessed as hyperchromism at 20 uM after 90 mins by UV/visible spectrophotometric analysis; format: nucleic-acid assay; settings: Bos taurus; method in brief: as §2
[23] = tested on: HeLa; test: Downregulation of MMP2 gene expression in human HeLa cells at 10 uM after 24 hrs by RT-qPCR method; format: functional, cell-based

K [1]: 2.95 | Activity [3]: -13.7% | Activity [4]: inactive | Activity [6]: -4.9% | Activity [12]: Active | Kb [18]: 0.74 ×10³ /M | Activity [22]: -7.36%
SMILES: Cc1cccc(C(=O)/C=C/c2ccc(C(=O)Nc3nnc(-c4ccc(O)c(O)c4)s3)cc2)c1
Activity [2]: Active | Activity [5]: Active | Activity [7]: 38% | Activity [8]: Active | Activity [9]: inactive | Activity [10]: Active | IC50 [11]: 27.9 µM | Activity [13]: Active | Activity [14]: Dose-dependent effect | Activity [15]: Active | Activity [16]: Active | IC50 [17]: 9.63 µM | IC50 [19]: 8.39 µM | Activity [20]: Active | Activity [21]: Active | Activity [23]: Active
